Data from publication PMC2842018 (European journal of nuclear medicine and molecular imaging, 2008).

Legend:
glioblastoma = glioblastoma patients, radiotherapy plus temozolomide; ref [1]; cited from earlier work
[1] = system: U-87MG cells (α3 integrin); assay: Fluorescence microscopy of U-87MG cells stained with biotinylated LXY1; assay type: cell-based, human
Summary of the method: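 U-87MG cells at 80–90% confluence were dissociated with 0.05% trypsin-EDTA. Each sample (3×10⁵ cells) was incubated with biotinylated peptide in PBS with 10% FBS and 1 mM MnCl2 for 30 min on ice, washed three times, given streptavidin-Alexa488 for 30 min and washed once. Cells were cytospun onto slides (2000 rpm, 2 min), mounted with DAPI medium and viewed by fluorescence microscopy. For blocking, unlabeled peptide or anti-α3 integrin antibody (clone P1B5) was co-incubated.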

α3 integrin = settings: ovarian cancer, ref [7]; cited from earlier work

For Cn1nnc2c(C(N)=O)ncn2c1=O [temozolomide], the median survival (glioblastoma) is listed as 14.6 months.
For cdGLGBNc (disulfide) [LXY1], the “blocking of cell staining by biotinylated LXY1” value ([1]; excess unlabeled LXY1 or anti-α3 antibody (clone P1B5) as blocker, streptavidin-Alexa488) was “almost completely abolished”.
For cDGXGXXc, the “binding preference and specificity” value (α3 integrin) is listed as “bind preferentially to ovarian cancer with high specificity against α3 integrin”.
In the case of “cdGLGBNc-linker-linker-Biotin (disulfide) [LXY1-biotin]”, the “staining of U-87MG cells” value ([1]; biotinylated LXY1 30 min, streptavidin-Alexa488 30 min, DAPI counterstain) is reported as “Strong staining”.
